Measurements: ChEMBL document CHEMBL2157904, “Identification of a novel Smoothened antagonist that potently suppresses Hedgehog signaling” (Bioorg Med Chem, 2012)
Activity calls are given as the source filed them. No cut-off for these calls is given here.

What was measured:
[1] = Antiproliferative activity against Shh-stimulated C57BL/6 mouse granule cell precursor after 48 hrs by [3H]thymidine incorporation assay; assay type: functional
Outline: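 Primary cerebellar granule cell precursors taken from 7-day postnatal C57BL/6 mice. Treated 48 h with Shh plus compound at increasing concentrations, then [3H]-thymidine added for 16 h and incorporation measured. Curve-fit IC50, mean ± SEM, n = 3.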

Protein smoothened = Protein smoothened (Mus musculus, UniProt P56726); assay: Antagonist activity at Smo in mouse Shh-Light 2 cells assessed as inhibition of Shh-induced Gli1-reporter activity after 2 days by dual-luciferase reporter gene method; assay type: functional, cell-based, Shh Light II
Chain of Protein smoothened (P56726 whole entry): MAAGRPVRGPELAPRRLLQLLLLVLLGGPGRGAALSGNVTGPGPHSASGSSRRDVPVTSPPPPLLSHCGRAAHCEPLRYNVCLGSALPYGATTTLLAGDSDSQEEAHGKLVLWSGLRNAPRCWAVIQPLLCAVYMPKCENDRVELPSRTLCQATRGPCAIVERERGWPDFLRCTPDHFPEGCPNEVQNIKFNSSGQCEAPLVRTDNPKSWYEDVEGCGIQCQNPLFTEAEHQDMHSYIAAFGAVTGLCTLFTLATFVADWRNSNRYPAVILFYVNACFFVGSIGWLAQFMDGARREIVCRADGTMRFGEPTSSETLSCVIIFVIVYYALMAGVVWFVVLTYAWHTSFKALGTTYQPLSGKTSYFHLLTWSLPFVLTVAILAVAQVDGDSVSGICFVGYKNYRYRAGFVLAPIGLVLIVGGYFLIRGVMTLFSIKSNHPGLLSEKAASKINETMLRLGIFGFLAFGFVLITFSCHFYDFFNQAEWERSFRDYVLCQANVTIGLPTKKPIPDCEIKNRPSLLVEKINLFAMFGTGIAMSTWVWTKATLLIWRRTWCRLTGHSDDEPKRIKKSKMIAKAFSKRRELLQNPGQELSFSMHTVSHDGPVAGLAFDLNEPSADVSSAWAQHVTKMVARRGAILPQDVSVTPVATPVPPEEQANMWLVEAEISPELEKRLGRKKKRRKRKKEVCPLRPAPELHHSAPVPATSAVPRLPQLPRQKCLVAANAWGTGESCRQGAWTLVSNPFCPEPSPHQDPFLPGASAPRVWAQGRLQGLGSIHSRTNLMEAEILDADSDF
Outline: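 Shh-LIGHT2 cells (clonal NIH3T3 line with stably integrated Gli-dependent firefly luciferase and constitutive Renilla luciferase) stimulated with purified Sonic Hedgehog at 50 ng/mL, with compound at increasing concentrations. Dual-luciferase read-out. Mean ± SEM.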

[2] = target: Vasopressin V2 receptor (Homo sapiens) (UniProt P30518); assay: Antagonist activity at V2R expressed in U2OS cells coexpressing beta arrestin2-GFP assessed as inhibition of D-arginine vasopressin-induced intracellular beta arrestin2-GFP aggregate formation at 5 uM preincubated for 1 hr before agonist treatment measured after 6 hrs of agonist treatment by confocal microscopy; assay type: functional, cell-based
Chain of Vasopressin V2 receptor (Homo sapiens) (P30518 whole entry): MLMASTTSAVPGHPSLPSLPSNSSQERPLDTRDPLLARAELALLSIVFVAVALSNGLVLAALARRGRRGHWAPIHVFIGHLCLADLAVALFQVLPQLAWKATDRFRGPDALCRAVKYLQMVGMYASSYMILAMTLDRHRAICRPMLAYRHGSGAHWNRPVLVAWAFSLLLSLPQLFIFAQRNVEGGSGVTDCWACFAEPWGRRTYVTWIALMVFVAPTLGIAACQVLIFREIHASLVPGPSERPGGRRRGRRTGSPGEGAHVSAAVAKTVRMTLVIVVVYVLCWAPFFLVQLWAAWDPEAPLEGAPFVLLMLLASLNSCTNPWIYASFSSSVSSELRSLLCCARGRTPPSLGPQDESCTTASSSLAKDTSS

Mus musculus = assay: Inhibition of hair regrowth in eight week old C57BL/6 mouse at 0.5 mM topically administered daily on shaved and Nair depilated surface for 2 weeks; assay type: functional, organism-based
Outline: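 Female C57BL/6 mice aged eight weeks, in telogen, with dorsal skin shaved and then depilated with Nair for 2 min and rinsed. Compound at 0.5 mM in 95% acetone/5% DMSO, 30 µl applied topically to the depilated area daily for two weeks. Vehicle-treated controls. Brief 3% isoflurane anaesthesia during procedures.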

U2OS = assay: Antagonist activity at chimeric Smo 633 mutant expressed in U2OS cells coexpressing beta arrestin2-GFP assessed as inhibition of intracellular beta arrestin2-GFP aggregate formation at 5 uM after 6 hrs by confocal microscopy; assay type: functional, cell-based; conditions: Homo sapiens
Outline: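 Cells exposed to compound at 5 µM for 6 hours. Confocal imaging scored loss of intracellular βarr2-GFP vesicular aggregates.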

IC50 (Protein smoothened)	Structure (SMILES)	IC50 [1]	inhibition [2]	inhibition (Mus musculus)	inhibition (U2OS)
–	CS(=O)(=O)c1ccc(C(=O)Nc2ccc(Cl)c(-c3ccccn3)c2)c(Cl)c1 [VISMODEGIB]	16.4 nM	–	–	–
2.6 nM	O=C(NC1CCN(Cc2ccc(N3CCC(NC(=O)c4cccc(-c5cccnc5)c4)CC3)nc2)CC1)c1cccc(-c2cccnc2)c1	16.6 nM	inactive	Active	–
–	CCN(C)Cc1ccc(N2CCC(NC(=O)c3cccc(-c4cccnc4)c3)CC2)nc1	–	–	–	Active
–	CC1=C2C[C@H]3[C@@H](CC=C4C[C@@H](O)CC[C@@]43C)[C@@H]2CC[C@]12O[C@@H]1C[C@H](C)CN[C@H]1[C@H]2C [CYCLOPAMINE]	414 nM	inactive	–	Active
